# Reference: ChEMBL document CHEMBL3217512, “Indole/triazole conjugates are selective inhibitors and inducers of bacterial biofilms” (Medchemcomm, 2013)
# Experiments:
# Staphylococcus aureus [1] = experiment: Antimicrobial activity against methicillin-resistant Staphylococcus aureus BAA 44 assessed as effect on planktonic growth at IC50 after 2 to 24 hrs by colony count method; assay type: organism-based; settings: in vivo
# Acinetobacter baumannii [2] = experiment: Antimicrobial activity against Acinetobacter baumannii 19606 assessed as effect on planktonic growth at IC50 after 2 to 24 hrs; parameters: species or system ATCC 19606
# Escherichia coli [3] = experiment: Inhibition of biofilm formation in Escherichia coli K-12 ER2718 at 150 uM after 24 hrs by crystal violet staining-based assay relative to control; assay type: functional; settings: K-12 ER2718, 24 h
# Staphylococcus aureus [4] = experiment: Antimicrobial activity against Staphylococcus aureus 29213 assessed as effect on planktonic growth at IC50 after 2 to 24 hrs; assay type: organism-based; settings: in vivo
# Staphylococcus aureus [5] = experiment: Antimicrobial activity against Staphylococcus aureus 29213 assessed as effect on planktonic growth at IC50 after 2 to 24 hrs by colony count method; assay type: organism-based; settings: in vivo
# Staphylococcus aureus [6] = experiment: Antimicrobial activity against Staphylococcus aureus 29213 assessed as effect on planktonic growth at PC75 after 2 to 24 hrs; assay type: organism-based; settings: in vivo
# Staphylococcus aureus [7] = experiment: Antimicrobial activity against Staphylococcus aureus 29213 assessed as effect on planktonic growth at PC50 after 2 to 24 hrs; assay type: organism-based; settings: in vivo
# Staphylococcus aureus [8] = experiment: Antimicrobial activity against methicillin-resistant Staphylococcus aureus BAA 44 assessed as effect on planktonic growth at IC50 after 2 to 24 hrs; assay type: organism-based; settings: in vivo
# Staphylococcus aureus [9] = experiment: Antimicrobial activity against Staphylococcus aureus 29213 assessed as effect on planktonic growth at PC25 after 2 to 24 hrs; assay type: organism-based; settings: in vivo
# Staphylococcus aureus [10] = experiment: Antimicrobial activity against Staphylococcus aureus 29213 assessed as effect on planktonic growth at PC50 after 2 to 24 hrs by colony count method; assay type: organism-based; settings: in vivo
# Acinetobacter baumannii [11] = experiment: Antimicrobial activity against Acinetobacter baumannii 19606 assessed as effect on planktonic growth at IC50 after 2 to 24 hrs by colony count method; parameters: species or system ATCC 19606
# Escherichia coli [12] = experiment: Antimicrobial activity against Escherichia coli K-12 ER2718 assessed as effect on planktonic growth at IC50 after 2 to 24 hrs by colony count method; assay type: organism-based
# Staphylococcus aureus [13] = experiment: Inhibition of biofilm formation in methicillin-resistant Staphylococcus aureus BAA 44 after 24 hrs by crystal violet staining-based assay; assay type: functional, organism-based; settings: BAA 44, 24 h
# Outline: (§1)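 Static biofilm development in MRSA, read out by crystal violet staining against an untreated control. Initial screen at 150 μM. Inhibitors then went to dose-response, with IC50 taken as the concentration giving 50% inhibition of biofilm growth. Induction was judged at 50 μM: under 50% induction counted as "inducer", over 50% as "strong inducer".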
# Staphylococcus aureus [14] = experiment: Induction of biofilm formation in Staphylococcus aureus 29213 at 50 uM after 24 hrs by crystal violet staining-based assay relative to control; assay type: functional
# Outline: (§2)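 Static biofilm assay with compounds at 50 μM and crystal violet read-out, relative to an untreated control. Compounds increasing biofilm by less than 50% were called inducers, and by more than 50% strong inducers.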
# Staphylococcus aureus [15] = experiment: Antimicrobial activity against Staphylococcus aureus 29213 assessed as effect on planktonic growth at PC25 after 2 to 24 hrs by colony count method; assay type: organism-based; settings: in vivo
# Staphylococcus aureus [16] = experiment: Antimicrobial activity against Staphylococcus aureus 29213 assessed as effect on planktonic growth at PC75 after 2 to 24 hrs by colony count method; assay type: organism-based; settings: in vivo
# Acinetobacter baumannii [17] = experiment: Inhibition of biofilm formation in Acinetobacter baumannii 19606 after 24 hrs by crystal violet staining-based assay; assay type: functional; settings: ATCC 19606 = CIP 70.34 = JCM 6841, 24 h
# Outline: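 Compounds active in the 150 μM screen were taken into dose-response studies under static conditions with a crystal violet read-out. IC50 is the concentration that inhibits 50% of biofilm growth relative to an untreated control.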
# Staphylococcus aureus [18] = experiment: Antimicrobial activity against Staphylococcus aureus 29213 assessed as effect on planktonic growth at 50 uM after 2 to 24 hrs; assay type: organism-based
# Outline: (§3)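 Growth curve analysis of planktonic bacteria with each biofilm inducer at 50 μM, used to assess toxicity.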
# Escherichia coli [19] = experiment: Antimicrobial activity against Escherichia coli K-12 ER2718 assessed as effect on planktonic growth at IC50 after 2 to 24 hrs; assay type: organism-based
# Acinetobacter baumannii [20] = experiment: Antimicrobial activity against Acinetobacter baumannii 19606 assessed as effect on planktonic growth at PC75 after 2 to 24 hrs by colony count method; parameters: species or system ATCC 19606
# Acinetobacter baumannii [21] = experiment: Antimicrobial activity against Acinetobacter baumannii 19606 assessed as effect on planktonic growth at PC25 after 2 to 24 hrs; parameters: species or system ATCC 19606
# Acinetobacter baumannii [22] = experiment: Antimicrobial activity against Acinetobacter baumannii 19606 assessed as effect on planktonic growth at PC50 after 2 to 24 hrs; parameters: species or system ATCC 19606
# Staphylococcus aureus [23] = experiment: Induction of biofilm formation in methicillin-resistant Staphylococcus aureus BAA 44 at 50 uM after 24 hrs by crystal violet staining-based assay relative to control; assay type: functional; outline: as §1
# Staphylococcus aureus [24] = experiment: Antimicrobial activity against methicillin-resistant Staphylococcus aureus BAA 44 assessed as effect on planktonic growth at PC25 after 2 to 24 hrs; assay type: organism-based; settings: in vivo
# Acinetobacter baumannii [25] = experiment: Antimicrobial activity against Acinetobacter baumannii 19606 assessed as effect on planktonic growth at PC75 after 2 to 24 hrs; parameters: species or system ATCC 19606
# Escherichia coli [26] = experiment: Antimicrobial activity against Escherichia coli K-12 ER2718 assessed as effect on planktonic growth at PC50 after 2 to 24 hrs by colony count method; assay type: organism-based; settings: in vivo
# Staphylococcus aureus [27] = experiment: Antimicrobial activity against methicillin-resistant Staphylococcus aureus BAA 44 assessed as effect on planktonic growth at PC50 after 2 to 24 hrs; assay type: organism-based; settings: in vivo
# Escherichia coli [28] = experiment: Antimicrobial activity against Escherichia coli K-12 ER2718 assessed as effect on planktonic growth at PC50 after 2 to 24 hrs; assay type: organism-based
# Escherichia coli [29] = experiment: Antimicrobial activity against Escherichia coli K-12 ER2718 assessed as effect on planktonic growth at PC25 after 2 to 24 hrs by colony count method; assay type: organism-based
# Escherichia coli [30] = experiment: Induction of biofilm formation in Escherichia coli K-12 ER2718 at 50 uM after 24 hrs by crystal violet staining-based assay relative to control; assay type: functional; outline: as §2
# Staphylococcus aureus [31] = experiment: Antimicrobial activity against methicillin-resistant Staphylococcus aureus BAA 44 assessed as effect on planktonic growth at 50 uM after 2 to 24 hrs; assay type: organism-based
# Outline: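 Growth-curve analysis of planktonic MRSA in the presence of each biofilm inducer at 50 μM, to check for toxicity.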
# Escherichia coli [32] = experiment: Antimicrobial activity against Escherichia coli K-12 ER2718 assessed as effect on planktonic growth at PC25 after 2 to 24 hrs; assay type: organism-based
# Acinetobacter baumannii [33] = experiment: Antimicrobial activity against Acinetobacter baumannii 19606 assessed as effect on planktonic growth at 50 uM after 2 to 24 hrs; parameters: species or system ATCC 19606; outline: as §3
# Staphylococcus aureus [34] = experiment: Antimicrobial activity against methicillin-resistant Staphylococcus aureus BAA 44 assessed as effect on planktonic growth at PC25 after 2 to 24 hrs by colony count method; assay type: organism-based; settings: in vivo
# Escherichia coli [35] = experiment: Antimicrobial activity against Escherichia coli K-12 ER2718 assessed as effect on planktonic growth at PC75 after 2 to 24 hrs by colony count method; assay type: organism-based; settings: in vivo
# Staphylococcus aureus [36] = experiment: Antimicrobial activity against methicillin-resistant Staphylococcus aureus BAA 44 assessed as effect on planktonic growth at PC75 after 2 to 24 hrs by colony count method; assay type: organism-based; settings: in vivo
# Acinetobacter baumannii [37] = experiment: Induction of biofilm formation in Acinetobacter baumannii 19606 at 50 uM after 24 hrs by crystal violet staining-based assay relative to control; assay type: functional, ATCC 19606 = CIP 70.34 = JCM 6841; outline: as §2
# Escherichia coli [38] = experiment: Antimicrobial activity against Escherichia coli K-12 ER2718 assessed as effect on planktonic growth at PC75 after 2 to 24 hrs; assay type: organism-based; settings: in vivo
# Escherichia coli [39] = experiment: Antimicrobial activity against Escherichia coli K-12 ER2718 assessed as effect on planktonic growth at 50 uM after 2 to 24 hrs; assay type: organism-based; outline: as §3
# Staphylococcus aureus [40] = experiment: Antimicrobial activity against methicillin-resistant Staphylococcus aureus BAA 44 assessed as effect on planktonic growth at PC50 after 2 to 24 hrs by colony count method; assay type: organism-based; settings: in vivo
# Staphylococcus aureus [41] = experiment: Antimicrobial activity against methicillin-resistant Staphylococcus aureus BAA 44 assessed as effect on planktonic growth at PC75 after 2 to 24 hrs; assay type: organism-based; settings: in vivo
# Acinetobacter baumannii [42] = experiment: Antimicrobial activity against Acinetobacter baumannii 19606 assessed as effect on planktonic growth at PC50 after 2 to 24 hrs by colony count method; parameters: species or system ATCC 19606
# Acinetobacter baumannii [43] = experiment: Antimicrobial activity against Acinetobacter baumannii 19606 assessed as effect on planktonic growth at PC25 after 2 to 24 hrs by colony count method; parameters: species or system ATCC 19606
structure (smiles),measurement,setting,value
O=C(Cn1cc(Cc2c(Br)[nH]c3ccccc23)nn1)Nc1ccccc1,Activity,Staphylococcus aureus [1],Non-toxic
same,Activity,Acinetobacter baumannii [2],Non-toxic
same,inhibition at 150 µM,Escherichia coli [3],12%
same,Activity,Staphylococcus aureus [4],Non-toxic
same,Activity,Staphylococcus aureus [5],Non-toxic
same,Activity,Staphylococcus aureus [6],Non-toxic
same,Activity,Staphylococcus aureus [7],Non-toxic
same,Activity,Staphylococcus aureus [8],Non-toxic
same,Activity,Staphylococcus aureus [9],Non-toxic
same,Activity,Staphylococcus aureus [10],Non-toxic
same,Activity,Acinetobacter baumannii [11],Non-toxic
same,Activity,Escherichia coli [12],Non-toxic
same,IC50,Staphylococcus aureus [13],151 µM
same,Activity,Staphylococcus aureus [14],>50%
same,Activity,Staphylococcus aureus [15],Non-toxic
same,Activity,Staphylococcus aureus [16],Non-toxic
same,IC50,Acinetobacter baumannii [17],326 µM
same,Activity,Staphylococcus aureus [18],Non-toxic
same,Activity,Escherichia coli [19],Non-toxic
CCCCCCCc1ccc(C(=O)NCCn2cc(Cc3c(Br)[nH]c4ccccc34)nn2)cc1,Activity,Acinetobacter baumannii [20],Non-toxic
same,Activity,Staphylococcus aureus [1],Non-toxic
same,Activity,Acinetobacter baumannii [21],Non-toxic
same,Activity,Acinetobacter baumannii [22],Non-toxic
same,Activity,Acinetobacter baumannii [2],Non-toxic
same,Activity,Staphylococcus aureus [23],>50%
same,Activity,Staphylococcus aureus [24],Non-toxic
same,Activity,Staphylococcus aureus [4],Non-toxic
same,Activity,Staphylococcus aureus [5],Non-toxic
same,Activity,Staphylococcus aureus [6],Non-toxic
same,Activity,Staphylococcus aureus [7],Non-toxic
same,Activity,Staphylococcus aureus [8],Non-toxic
same,Activity,Acinetobacter baumannii [25],Non-toxic
same,Activity,Escherichia coli [26],Non-toxic
same,Activity,Staphylococcus aureus [9],Non-toxic
same,Activity,Staphylococcus aureus [27],Non-toxic
same,Activity,Escherichia coli [28],Non-toxic
same,Activity,Escherichia coli [29],Non-toxic
same,Activity,Staphylococcus aureus [10],Non-toxic
same,Activity,Acinetobacter baumannii [11],Non-toxic
same,Activity,Escherichia coli [30],<50%
same,Activity,Escherichia coli [12],Non-toxic
same,Activity,Staphylococcus aureus [31],Non-toxic
same,Activity,Escherichia coli [32],Non-toxic
same,Activity,Staphylococcus aureus [14],<50%
same,Activity,Staphylococcus aureus [15],Non-toxic
same,Activity,Acinetobacter baumannii [33],Non-toxic
same,Activity,Staphylococcus aureus [34],Non-toxic
same,Activity,Escherichia coli [35],Non-toxic
same,Activity,Staphylococcus aureus [16],Non-toxic
same,Activity,Staphylococcus aureus [36],Non-toxic
same,Activity,Acinetobacter baumannii [37],<50%
same,Activity,Staphylococcus aureus [18],Non-toxic
same,Activity,Escherichia coli [38],Non-toxic
same,Activity,Escherichia coli [39],Non-toxic
same,Activity,Staphylococcus aureus [40],Non-toxic
same,Activity,Staphylococcus aureus [41],Non-toxic
same,Activity,Acinetobacter baumannii [42],Non-toxic
same,Activity,Escherichia coli [19],Non-toxic
same,Activity,Acinetobacter baumannii [43],Non-toxic
